A3A deaminase – blocks human APOBEC3A ssDNA deamination | P31941 | recombinant A3A, FAM/TAMRA ssDNA deamination fluorescence | inhibition, % at 20 µM | 0.41% of 330,000 active;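 active means at least 40% inhibition at 20 µM here, with at most 30% in a related deaminase screen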;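 further: plate controls were A3A with DMSO for no effect and wells lacking A3A enzyme for full effect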
Arr AP2 block – blocks beta-arrestin peptide binding to AP2 adaptin | FITC-arrestin peptide / GST-AP2 beads, flow cytometry; AP2 beta2 appendage carries R879A mutation | 0.31% of 340,000 active | inhibition, % at 10 µM;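 active means inhibition above a set limit, near 3 SD of compounds lacking own fluorescence, cut at about 54% in these data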;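 further: plate controls were DMSO wells for no effect and 5 µM unlabelled arrestin peptide for full effect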
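System: GST-AP2 R879A glutathione beads; medium: PBS, Tween 20 0.05%, BSA 0.1%; reagent: fluorescein-tagged arrestin peptide at 50 nM final; schedule: pre-incubation 12 min, peptide binding 1 h, room temperature; detection: flow cytometry, FL1 (488/535 nm); read-out: inhibition as reduced fluorescein signal on beads, percent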
UCH37 inh – inhibitors of human deubiquitinating enzyme UCH37 | Q9Y5K5 | purified proteasome/UCH37, Ub-AMC cleavage fluorescence | inhibition, % (no concentration beside the values) | 0.33% of 330,000 active | AID 588478;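 active means mean inhibition over replicate wells above about 20%, limit read from the data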;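 further: 0% = compound-free wells with enzyme and 100% = wells lacking proteasome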
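assay system = human UCH37 enzyme supplied as purified proteasome complex | amount = proteasome at 0.15 nM in the dispensed enzyme solution | schedule = 30 min compound-proteasome preincubation then 25 min substrate reaction, room temperature | measured by = fluorescence, ex 355 nm, em 460 nm | benchmarks = no-proteasome wells (full inhibition) and compound-free wells (no inhibition)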
PolyA inhibitor – yeast polyadenylation inhibition; S. cerevisiae SKY197-pL101 polyadenylation reporter, beta-gal luminescence; efflux-impaired pdr1/pdr3 knockout yeast; score 100 = 6 SD above DMSO; activity score, % at 12 µM; 0.02% of 300,000 active;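 active means lowest replicate activity score at least 50, where 100 means six control SD above control mean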;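 further: yeast exposed to compound for 9 h at 30 °C; higher score means more reporter readthrough which indicates perturbed polyadenylation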
APOBEC3G inh – inhibitors of human APOBEC3G DNA deaminase. recombinant A3G, ssDNA deamination FAM/TAMRA fluorescence. inhibition, % at 20 µM. 0.28% of 330,000 active;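 active means inhibition of at least 40% at 20 µM, with no more than 30% in the related APOBEC3A deaminase screen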;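 further: plate controls were DMSO wells with A3G for no effect and wells lacking A3G enzyme for full effect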
AHR activator – activates the human aryl hydrocarbon receptor; activation, % at 5 µM; 2.5% of 320,000 active; AHR-responsive luciferase reporter cells, luminescence; P35869; in the data active means activation above about 47%;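 further: 0% = vehicle wells and 100% = reference agonist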
Target sequence (P35869 whole entry, looked up): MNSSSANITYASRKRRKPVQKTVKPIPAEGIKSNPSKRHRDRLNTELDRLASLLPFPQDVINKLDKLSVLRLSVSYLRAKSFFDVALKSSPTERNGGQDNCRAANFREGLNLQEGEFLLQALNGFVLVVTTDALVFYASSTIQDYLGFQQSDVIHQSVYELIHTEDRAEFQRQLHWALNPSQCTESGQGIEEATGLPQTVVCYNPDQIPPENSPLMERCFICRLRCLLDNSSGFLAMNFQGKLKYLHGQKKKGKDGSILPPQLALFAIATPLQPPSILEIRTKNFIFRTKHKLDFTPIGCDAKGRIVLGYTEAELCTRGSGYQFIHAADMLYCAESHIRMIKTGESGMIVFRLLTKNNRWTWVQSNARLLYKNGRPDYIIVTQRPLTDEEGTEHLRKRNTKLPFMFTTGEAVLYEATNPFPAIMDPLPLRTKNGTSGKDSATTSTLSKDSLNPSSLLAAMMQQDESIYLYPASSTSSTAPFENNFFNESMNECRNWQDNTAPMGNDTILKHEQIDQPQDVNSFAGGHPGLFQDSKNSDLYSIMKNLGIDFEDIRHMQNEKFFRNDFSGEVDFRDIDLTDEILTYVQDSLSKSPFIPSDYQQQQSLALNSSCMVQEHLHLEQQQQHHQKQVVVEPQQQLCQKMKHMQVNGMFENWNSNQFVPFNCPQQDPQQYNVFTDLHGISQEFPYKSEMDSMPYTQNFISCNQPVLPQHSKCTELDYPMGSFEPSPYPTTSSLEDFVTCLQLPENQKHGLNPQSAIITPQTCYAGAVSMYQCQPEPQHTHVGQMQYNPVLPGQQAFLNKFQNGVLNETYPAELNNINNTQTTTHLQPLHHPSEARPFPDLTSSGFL
AHR act cf – confirmation of human aryl hydrocarbon receptor activators; 87% of 2,300 active; shares compounds with AHR activator; AID 2845; human cells, AHR-responsive luciferase reporter, luminescence; activation, % at 9 µM; in the data active means activation above about 49%;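 further: HepG2 hepatoma cells carrying a DRE-driven firefly luciferase reporter; 0% = vehicle wells and 100% = reference agonist wells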
PXR act counter – activates human PXR in AHR activator counter-screen. cell-based PXR reporter, luciferase luminescence. shares compounds with AHR activator. activation, % at 11.6 µM. 88% of 2,300 active; in the data active means activation above about 11%;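 further: human hepatoma DPX-2 cells expressing full-length human PXR; 0% = DMSO and 100% = reference agonist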
* marks the source's active call; other numbers are inactive results; . = no result given; + = active, no number. An excerpt weighted towards active compounds, which were near 3.4% of everything screened.

SMILES	A3A deaminase	Arr AP2 block	UCH37 inh	PolyA inhibitor	APOBEC3G inh	AHR activator	AHR act cf	PXR act counter
Cc1ccc(S(=O)(=O)/N=C2/NC(=O)/C(=C\c3cc(Br)cc(Br)c3O)S2)cc1	-9.9	-13.6	19.9	.	-20.2	.	.	.
COc1cccc(-c2c(C(=O)NN=Cc3sccc3C)nnn2-c2nonc2N)c1	.	.	-0.5	.	.	.	.	.
Clc1ccc2[nH]c(-c3ccccc3)cc2c1	-0.3	8.8	-15.6	-37.1	1.4	114.7*	137.6*	17.0*
O=C1N=c2ccc(Br)cc2=C1c1sc(=S)n(NS(=O)(=O)c2ccccc2)c1O	-1.0	4.5	2.6	-19.0	-5.4	82.9*	20.3	23.3*
O=C(Nc1ccc(Cl)cc1)c1ccc(S(=O)(=O)N2CCOCC2)cc1	-0.4	-10.6	0.8	-1.5	-4.8	80.3*	86.4*	17.4*
O=C(Nc1ccccc1C(=O)Nc1ccc(Cl)cc1)c1cccnc1	-2.6	3.9	-0.3	5.4	-5.0	85.9*	55.7*	31.4*
CC1CCN(C(=O)c2cc(-c3ccco3)on2)CC1	-2.9	13.6	0.7	4.8	-9.6	97.4*	128.0*	30.7*
Fc1ccc(-[n+]2nc(Nc3ccccc3)sc2-c2cccc(Cl)c2Cl)cc1	1.8	1.9	.	-0.2	12.1	112.9*	10.9	92.5*
COc1ccc(C)cc1NC(=O)C(OC(=O)CNC(=O)c1ccc(Br)cc1)c1ccccc1 (stereo not drawn)	-1.8	-9.6	2.2	-1.7	-2.4	81.1*	85.2*	51.5*
COc1ccc(C=NNC(=O)C2COc3ccccc3O2)cc1O (stereo not drawn)	.	.	1.7	.	.	.	.	.
COc1ccccc1/C=C/C(=O)NCC(=O)NN=C(C)c1ccc(Cl)cc1	.	.	-13.3	.	.	.	.	.
CCn1c2ccccc2c2cc(NC(=O)CSc3nnc(C4CC4)n3Cc3ccco3)ccc21	-5.8	9.5	-1.7	-2.1	-12.4	111.6*	56.1*	171.2*
COc1ccc2nc(NC(=O)c3ccccc3[N+](=O)[O-])sc2c1	-5.5	-4.8	3.2	-12.5	-4.5	4.2	.	.
CCn1c2ccccc2c2cc(NC(=O)CSc3nnnn3-c3ccccc3)ccc21	-0.6	-4.3	0.5	7.4	-8.8	81.6*	133.5*	+
Cn1ncc(Cl)c1C(=O)Nc1ccc(Cl)cn1	2.0	-2.1	2.7	-5.0	-0.8	143.4*	129.0*	29.3*
CC(C)C(=O)NC(=S)Nc1sc2c(c1C(N)=O)CCCC2	0.0	2.3	0.6	4.2	2.8	89.5*	96.7*	16.0*
O=[N+]([O-])c1cccc2nc(-c3ccccc3)c(-c3ccccc3)nc12	2.9	3.3	5.3	-8.8	-2.9	2.5	.	.
O=c1c2[nH]c3ccc(Br)cc3c2ncn1CCCn1ccnc1	0.8	-0.3	3.2	14.2	-1.7	43.9	.	.
NN1C(=O)c2cccc3c(C(=O)O)ccc(c23)C1=O	1.3	-13.7	14.6	6.3	-3.2	1.9	.	.
Cc1nnc(C)n1N=Cc1ccc(C(=O)O)cc1	.	.	1.4	.	.	.	.	.
Nc1nc2ccccc2n1C(=O)c1ccccc1	1.2	7.0	-10.9	-4.3	-9.2	10.4	.	.
ON=C(C[n+]1ccccc1)c1ccc(Br)cc1	.	.	0.6	.	.	.	.	.
Cc1ccc(-c2cc(C(=O)Nc3nccs3)c3ccccc3n2)c(C)c1	0.5	-0.1	-1.6	-7.7	-2.9	45.7	.	.
CCCCCC(=O)NN=Cc1ccco1	.	.	-3.2	.	.	.	.	.
COc1cc(NC(C)=O)ccc1NC(=O)c1cc2ccccc2o1	-4.8	34.7	-31.3	-3.8	-0.9	3.4	.	.
SMILES	A3A deaminase	Arr AP2 block	UCH37 inh	PolyA inhibitor	APOBEC3G inh	AHR activator	AHR act cf	PXR act counter
C[N+]1(CCNC(=O)C=NO)CCCCC1	.	.	1.7	.	.	.	.	.
COc1ccc(OC)c(C2C3=C(N=c4sc(=Cc5cccc(O)c5)c(=O)n42)c2ccccc2CC3)c1 (stereo not drawn)	.	.	1.6	.	.	.	.	.
COc1ccc(NC(=O)COc2coc(CN3CCc4ccccc4C3)cc2=O)cc1	0.3	-16.5	0.7	-14.3	-3.1	-1.5	.	.
Cc1ccc2[nH]c3c(NCCCN4CCCC4=O)ncnc3c2c1	-5.7	20.1	-18.4	9.1	-2.5	85.8*	84.4*	161.5*
COc1ccc(OC)c(-c2csc(NC(=O)COC(=O)c3ccc(NC(=O)CC#N)cc3)n2)c1	-1.1	3.2	-3.2	.	-5.2	80.2*	26.9	8.6
O=C(Cc1cccs1)NN=C/C=C\c1ccccc1[N+](=O)[O-]	.	.	3.0	.	.	.	.	.
COc1cc(C(=O)N/N=C2\CCS(=O)(=O)c3ccc(F)cc32)cc(OC)c1OC	1.5	15.3	.	-0.7	-3.5	5.6	.	.
C=CCN1C(=O)/C(=C/c2ccc(OC)cc2)SC1=Nc1nccs1	.	.	-5.4	.	.	.	.	.
CCOc1ncccc1C(=O)Nc1ccc(F)cc1	-0.3	2.6	2.3	-1.2	-3.9	33.2	.	.
CC(=O)C1=C(O)C(=O)N(c2nccs2)C1c1ccc(Br)cc1 (stereo not drawn)	-12.2	5.1	-8.5	-0.1	-13.0	171.3*	43.3	8.6
CCOC(=O)c1c(CC(C)C)csc1N=CC1=C(O)CCCC1=O	.	.	-26.4	.	.	.	.	.
Fc1ccccc1/C=C/c1ccc2ccccc2n1	-5.8	7.1	-6.0	-20.0	-9.5	88.6*	73.6*	6.7
CC(=O)c1c(C)[nH]c(C(=O)Nc2cccc(S(=O)(=O)N3CCOCC3)c2)c1C	5.9	10.4	1.9	22.6	-1.6	100.1*	78.1*	33.7*
O=C(NC(=S)Nc1ccc(CN2CCOCC2)cc1)c1ccc(-c2cccc(Cl)c2)o1	-3.6	-2.8	6.4	-15.7	-5.9	90.3*	66.7*	20.1*
Cn1nc(C(F)(F)F)c(C=NOC(=O)c2ccccc2Cl)c1SCc1ccc(Cl)cc1	.	.	0.2	.	.	.	.	.
O=C(/C=C/c1ccccn1)c1cc(Cl)cc(Cl)c1O	3.4	10.0	-7.0	-0.7	-0.8	82.7*	112.8*	219.4*
COc1ccc2nc(NC(=O)c3ccccc3O)sc2c1	-6.3	19.6	-97.7	5.0	-6.9	130.0*	18.2	32.6*
COc1ccc(Br)cc1C1Nc2ccccc2C(=O)N1NC(=O)c1ccncc1 (stereo not drawn)	3.8	-8.7	2.6	-6.7	-4.3	10.4	.	.
CCCCCC(=O)Nc1nc(C)c(-c2csc(Nc3cc(Cl)ccc3C)n2)s1	-1.5	10.8	-3.4	-8.6	9.2	108.8*	75.3*	26.9*
CON/C=C(\C=Nc1ccc(C(F)(F)F)cc1)c1ncc(C(F)(F)F)cc1Cl	-0.5	1.9	8.6	15.2	-2.6	107.6*	103.4*	30.8*
Clc1cccc2sc(N3CCN(c4ccccc4)CC3)nc12	-3.1	-12.7	-0.9	0.3	-8.1	122.2*	112.2*	17.3*
COc1ccccc1NC(=O)N1CCC(c2nc3cc(C)c(C)cc3[nH]2)CC1	-3.9	-9.8	.	27.3	-6.9	133.2*	33.5	56.2*
